From PubChem BioAssay
In the library only some 1.6% were active in any assay of this set; here they are far more common.
MT1-MMP act inh: MT1-MMP (human) activation inhibition; P50281; HT1080 RFP-PRO-GFP cells, GFP/RFP ratio fluorescence, overnight; percent of plate control window, DMSO zero; GFP/RFP ratio change, % at 20 µM; actives 0.061% (n = 360,000); AID 651647;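 active means GFP/RFP ratio change of at least 30% with cell ATP level not reduced by more than half and red fluorescence within 50% of control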
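Assay system: RFP-PRO-GFP reporter HT1080 cells; read-out basis: GFP/RFP fluorescence ratio; benchmarks: DMSO wells and RFP-L50D-GFP cells; doses: 20 µM single dose, 1% DMSO; schedule: overnight cell settling, then overnight compound exposure, 37 °C, 5% CO2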
Tn7 DDE FP: DD(E)-Tn7 binding inhibition, primary FP screen | P02675 | FP displacement of FITC-Tn7 peptide from fibrin DD(E); 0% = median of compound wells per plate | inhibition, % at 8.3 µM | actives 0.13% (n = 370,000);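 active means inhibition above the mean of compounds falling within the control limits plus 3 SD of them, cut at about 14% in these data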
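Test system: human clot-derived fibrin DD(E) complex / Quantity: 2 µM final DD(E) protein / Incubation: 10 min plus 3 h, room temperature / Measured by: fluorescence polarization / Benchmarks: high control of 10 µM Aha-Tn7 peptide / Replicates: singlicate testing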
ADAM10 inh: ADAM10 inhibition, QFRET primary screen; O14672; recombinant ADAM10, EDANS/DABCYL FRET peptide cleavage, 3 h; inhibition, % at 7 µM; actives 0.62% (n = 370,000); AID 720582;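 active means inhibition above a per-campaign cutoff equal to the mean of compounds falling between control-based bounds plus 3 SD, cut at about 20% in these data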
Tn6 DDE FP: disrupts Tn6 cyclic peptide binding to fibrin D-Dimer-E complex; P02675; Fibrin DD(E) TRITC-Tn6 fluorescence polarization displacement; inhibition, % at 8.3 µM; actives 0.21% (n = 370,000);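 active means inhibition above a per-campaign cutoff: mean of compounds within control limits plus 3 SD, cut at about 15% in these data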
ADAM17 inh: inhibits human ADAM17; P78536; recombinant ADAM17, EDANS/DABCYL FRET peptide cleavage; inhibition, % at 6.95 µM; actives 0.83% (n = 370,000); AID 720648;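 active means inhibition above the mean of compounds lying between control limits plus 3 SD, set per campaign, cut at about 8.5% in these data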
Target sequence (P78536 215-824 limits assumed): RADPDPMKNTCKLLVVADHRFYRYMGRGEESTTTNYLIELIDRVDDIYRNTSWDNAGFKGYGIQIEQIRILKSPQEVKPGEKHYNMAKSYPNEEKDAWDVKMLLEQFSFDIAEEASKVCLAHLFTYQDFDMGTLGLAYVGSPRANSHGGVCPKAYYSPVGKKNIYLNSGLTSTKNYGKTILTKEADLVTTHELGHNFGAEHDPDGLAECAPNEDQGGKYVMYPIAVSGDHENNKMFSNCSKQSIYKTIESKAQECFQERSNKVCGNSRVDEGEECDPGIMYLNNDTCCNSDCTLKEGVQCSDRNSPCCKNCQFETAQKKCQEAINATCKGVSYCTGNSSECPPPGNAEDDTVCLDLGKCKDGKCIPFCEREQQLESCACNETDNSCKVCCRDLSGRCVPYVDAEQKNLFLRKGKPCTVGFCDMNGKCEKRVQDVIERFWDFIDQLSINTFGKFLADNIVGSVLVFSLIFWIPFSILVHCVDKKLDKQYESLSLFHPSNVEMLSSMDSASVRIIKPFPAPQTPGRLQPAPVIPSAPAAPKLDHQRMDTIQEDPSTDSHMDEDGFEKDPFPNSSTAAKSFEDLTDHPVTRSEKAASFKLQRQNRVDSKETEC
ADAM10 confirm: confirmation of inhibitors of human ADAM10; actives 1% (n = 2,100); inhibition, % at 6.95 µM; shares compounds with ADAM10 inh; ADAM10 QFRET peptide cleavage, EDANS fluorescence; AID 743208;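 active means inhibition above about 20% chosen separately for each screening run, limit read from the data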
ADAM17 counter: ADAM17 inhibition, counter-screen for ADAM10 exosite hits | shares compounds with ADAM10 inh | ADAM17 QFRET peptide cleavage, EDANS fluorescence | inhibition, % at 6.95 µM | actives 0.5% (n = 2,100);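 active means mean triplicate inhibition above the solvent-only control wells' mean plus 3 SD, cut at about 12% in these data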
ADAM10 ctr: ADAM10 inhibition, counter-screen for ADAM17 exosite hits | shares compounds with ADAM17 inh | recombinant ADAM10, EDANS/DABCYL FRET peptide cleavage, 3 h | inhibition, % at 6.95 µM | actives 47% (n = 2,900) | AID 743256;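 active means mean inhibition over the triplicate runs exceeds the activity threshold set in the earlier primary screen, cut at about 20% in these data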
ADAM17 confirm: confirmation of inhibitors of human ADAM17 | inhibition, % at 6.95 µM | AID 743257 | recombinant ADAM17, EDANS/DABCYL QFRET peptide cleavage | shares compounds with ADAM17 inh | actives 65% (n = 2,900);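 active means mean inhibition across replicates above the hit cutoff set in the primary screen, cut at about 8.5% in these data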
Hits are given with their value; 0 = inactive; - = no result shown; ! = a repeat was not active.

SMILES	MT1-MMP act inh	Tn7 DDE FP	ADAM10 inh	Tn6 DDE FP	ADAM17 inh	ADAM10 confirm	ADAM17 counter	ADAM10 ctr	ADAM17 confirm
Cc1cccc2cc(CN(Cc3ccco3)C(=O)Nc3cccc(C#N)c3)c(Cl)nc12	0	0	29	0	9.9	0	0	42	23
CN(C)c1ccc(NC(=O)c2cn(-c3ccccc3)nc2-c2cccs2)cc1	0	0	28	0	13	0	0	0	9.7
Cc1ccc(S(=O)(=O)N2CCCCC2)cc1NC(=O)c1ccc2c(c1)OCO2	0	0	0	0	0	-	-	-	-
Cc1ccc(S(=O)(=O)N2CCOCC2)cc1NC(=O)COC(=O)CSc1ccc(Br)cc1C	0	0	21	0	13	0	0	20	11
CCCCCCCCN1C(=O)[C@@H](CC(=O)NCc2cccc3ccccc23)C[C@@]2(C(=O)OC)C1=C[C@H](C(C)(C)C)O[C@@H]2C	-	0	0	0	0	-	-	-	-
COc1cccc(/C=N/NC(=O)CSc2nnc(C)n2-c2ccccc2)c1O	0	0	0	0	0	-	-	-	-
Cc1nn(C)cc1CNC(=O)Nc1cccc(Cl)c1	0	0	0	0	0	-	-	-	-
CN(C)c1cccc(/C=C2\CC3(OC(=O)c4ccc(Cl)cc4)CCCN2C3)c1 (configuration not stated)	-	0	0	0	0	-	-	-	-
O=C1CSC(c2cccs2)N1c1nncs1 (configuration not stated)	-	0	0	0	0	-	-	-	-
O=C(NCc1ccc(F)cc1)c1noc2c1CCCC2	0	-	-	-	-	-	-	-	-
COc1ccc(Br)cc1CNc1ccc2[nH]c(=O)[nH]c2c1	0	0	0	0	0	-	-	-	-
CCN(CC)S(=O)(=O)c1cccc(NC(=O)CC2CCCC2)c1	0	0	0	0	0	-	-	-	-
COc1cc(CNc2ncnc3c2ncn3[C@H]2CN(Cc3cccc(C(F)(F)F)c3)C[C@@H](CO)O2)cc(OC)c1OC	0	0	23	0	9.7	0	0	0	10
COc1ccc(NC(=O)N(C)C[C@H]2OCCCC[C@H](C)Oc3ccc(NC(=O)Nc4ccc5c(c4)OCO5)cc3C(=O)N([C@@H](C)CO)C[C@@H]2C)cc1	0	0	0	0	0	-	-	-	-
O=S(=O)(c1ccccc1C(F)(F)F)N1CCC(n2cnc3ccccc32)CC1	0	0	0	0	0	-	-	-	-
CC(C)(C)NC(=O)C(c1c[nH]c2ccccc12)N(C(=O)Cn1nnc(-c2ccc(F)cc2)n1)c1cccc(O)c1 (configuration not stated)	0	0	28.4	0	14.1	0	0	32.4	18.6
Cc1ccc(NC(=O)c2c(C(F)(F)F)nn(C)c2SCc2cccc(C(F)(F)F)c2)cc1C	0	0	37.0	0	14.2	0	0	45.2	24.8
CC(O)[C@H]1CNCCN1CC1(c2ccccc2)CC1 (some centres not stated)	0	0	20.3	0	11.0	0	0	0	0
Cc1ccc(-c2ccc(CN3C(CC(C)C)C(=O)N(Cc4cn(CCC5OCCO5)nn4)CCS3(=O)=O)cc2)cc1 (configuration not stated)	0	0	26.1	0	9.8	0	0	26.0	23.0
O=C(C1CCCN1S(=O)(=O)c1ccccc1[N+](=O)[O-])N1CCc2ccccc2C1 (configuration not stated)	-	0	0	0	0	-	-	-	-
COc1cc(NC(=O)c2cnc(N)s2)cc(C(=O)Nc2cccc(C(F)(F)F)c2)c1	0	0	19.9!	0	9.8!	0	0	22.2	14.0
COc1ccc(CCC(=O)Nc2nccs2)cc1OC	0	0	0	0	0	-	-	-	-
CN(N=Nc1ccc([N+](=O)[O-])cc1)c1ccccc1	0	0	0	0	0	-	-	-	-
S=c1nc(-c2sccc2OCc2ccc(Cl)cc2Cl)[nH][nH]1	0	0	20	0	11	0	0	0	13
OCCN(Cc1ccccc1)CC(O)COc1ccc(-c2ccccc2)cc1 (configuration not stated)	0	0	30	0	13	0	0	31	16
SMILES	MT1-MMP act inh	Tn7 DDE FP	ADAM10 inh	Tn6 DDE FP	ADAM17 inh	ADAM10 confirm	ADAM17 counter	ADAM10 ctr	ADAM17 confirm
Cc1ccc(Nc2c([N+](=O)[O-])cc(C(=O)N3CC(=O)Nc4ccccc43)cc2[N+](=O)[O-])c(C)c1	0	0	20.4	0	0	0	0	-	-
C=CC(=O)Nc1cccc(Oc2cc(Cl)nc3[nH]ccc23)c1	0	0	20.8	0	10.9	0	0	0	10.1
COc1ccc(OC)c(NC(=O)COC(=O)Cc2ccc(-c3ccccc3)cc2)c1	0	0	27.7	0	14.9	0	0	0	12.6
CC(C)CC(CCOCCO)NC(=O)OCc1ccccc1[N+](=O)[O-] (configuration not stated)	-	0	0	0	0	-	-	-	-
N#Cc1c(Cl)nc(N/N=C/c2ccccc2)c(Cl)c1Cl	0	0	22.8	0	9.1	30.6	15.0	0	0
CC(=O)Nc1ccc(NC2=CC(=O)c3ccccc3C2=O)cc1	0	0	0	0	0	-	-	-	-
CCN(CC)c1ccc(NC(=O)COC(=O)CSc2ccc(Br)cc2C)cc1	0	0	26	0	20	0	0	41	23
CCOC(=O)C1(Cc2ccc(Cl)cc2)CCN(Cc2ccon2)CC1	0	0	0	0	0	-	-	-	-
Nc1[nH]c(C(=O)c2ccc(Br)cc2)c(-c2ccc3ccccc3c2)c1C(=O)NCCc1c[nH]c2ccccc12	-	0	0	0	0	-	-	-	-
O=[N+]([O-])c1cc(CN2CCN(c3ccccc3)CC2)c(O)c2ncccc12	0	0	20	0	0	0	0	-	-
